Laboratory results from ChEMBL document CHEMBL3588850, “Multivalent Amino Sugars to Recognize Different TAR RNA Conformations” (Medchemcomm, 2014).
The source made the active and inactive calls. The calls are words filed in the database; no cut-off is given here.

How the values were obtained:
Nucleic Acid [1] = experiment: Induction of conformational changes in HIV1 TAR RNA tetraloop mutant assessed as changes in 260 to 270 nm region using 1 molar equivalents of compound at pH 6.8 by CD spectroscopy; assay type: nucleic-acid assay; conditions: Human immunodeficiency virus 1
Summary of the method: (§1)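 Spectra recorded before and after adding 1 molar equivalent ligand (≤1% v/v, in buffer). Scan 325–200 nm at 500 nm/min, 1 nm bandwidth, 1 cm cuvette, 20 °C. Each spectrum is the average of 10 scans; ΔCD plotted.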

[2] = tested on: Human immunodeficiency virus 1; experiment: Induction of thermal stability changes in HIV1 TAR RNA U3 bulge mutant assessed as change in melting temperature using 1 molar equivalents of compound pre-incubated for 4 hrs at pH 6.8 at 4 degC before test by UV thermal denaturation assay
Summary of the method: (§2)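 TAR RNA mutants at 1 μM/strand mixed with 1 or 2 molar equivalents of ligand in 100 mM KCl, 10 mM SC, 0.5 mM EDTA, pH 6.8, then held 4 h at 4 °C. Absorbance at 260 nm in 1 cm cuvettes, 15–100 °C, heating 0.3 °C/min. Tm taken from first-derivative plots and compared with the no-ligand sample.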

Nucleic Acid [3] = experiment: Induction of conformational changes in HIV1 TAR RNA tetraloop mutant assessed as induction of red shift in CD spectra region using 1 molar equivalents of compound at pH 6.8 by CD spectroscopy; assay type: nucleic-acid assay; conditions: Human immunodeficiency virus 1; summary of the method: as §1
[4] = tested on: Human immunodeficiency virus 1; experiment: Induction of thermal stability changes in HIV1 TAR RNA bulgeless mutant assessed as change in melting temperature using 1 molar equivalents of compound pre-incubated for 4 hrs at pH 6.8 at 4 degC before test by UV thermal denaturation assay; summary of the method: as §2
[5] = tested on: Human immunodeficiency virus 1; experiment: Induction of thermal stability changes in HIV1 TAR RNA bulgeless tetraloop mutant assessed as change in melting temperature using 1 molar equivalents of compound pre-incubated for 4 hrs at pH 6.8 at 4 degC before test by UV thermal denaturation assay; summary of the method: as §2
Nucleic Acid [6] = experiment: Binding affinity to wild type HIV1 TAR RNA assessed as induction of chemical shifts changes of GH1 and UH3 regions by NMR spectroscopy; assay type: nucleic-acid assay; conditions: Human immunodeficiency virus 1
Summary of the method: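 Imino-region 1D 1H jump-return echo spectra recorded at 298 K on an 850 MHz instrument with a cryoprobe, with increasing amounts of ligand added.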

[7] = tested on: Human immunodeficiency virus 1; experiment: Induction of thermal stability changes in HIV1 TAR RNA tetraloop mutant assessed as change in melting temperature using 1 molar equivalents of compound pre-incubated for 4 hrs at pH 6.8 at 4 degC before test by UV thermal denaturation assay; summary of the method: as §2
[8] = tested on: Human immunodeficiency virus 1; experiment: Induction of thermal stability changes in wild type HIV1 TAR RNA assessed as change in melting temperature using 1 molar equivalents of compound pre-incubated for 4 hrs at pH 6.8 at 4 degC before test by UV thermal denaturation assay
Nucleic Acid [9] = experiment: Induction of conformational changes in HIV1 TAR RNA bulgeless tetraloop mutant assessed as changes in 210 to 220 nm region using 1 molar equivalents of compound at pH 6.8 by CD spectroscopy; assay type: nucleic-acid assay; conditions: Human immunodeficiency virus 1; summary of the method: as §1
Nucleic Acid [10] = experiment: Induction of conformational changes in wild type HIV1 TAR RNA assessed as increase in intensity in 265 nm region using 1 molar equivalents of compound at pH 6.8 by CD spectroscopy; assay type: nucleic-acid assay; conditions: Human immunodeficiency virus 1
Nucleic Acid [11] = experiment: Binding affinity to wild type HIV1 TAR RNA at pH 6.8 by ethidium bromide displacement assay; assay type: nucleic-acid assay, Human immunodeficiency virus 1
Summary of the method: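 TAR RNA (200 nM/strand) and EtBr (5 μM) in 100 mM KCl, 10 mM SC, 0.5 mM EDTA, pH 6.8, titrated with ligand aliquots (at most 4% v/v). Fluorescence excited at 545 nm and read at 610 nm. IC50 is the ligand concentration that displaces 50% of EtBr, taken from a sigmoidal fit of fraction displaced versus log ligand concentration.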

Nucleic Acid [12] = experiment: Binding affinity to HIV1 TAR RNA bulgeless tetraloop mutant assessed as association constant at pH 6.8 by ethidium bromide displacement assay based Scatchard analysis method; assay type: nucleic-acid assay; conditions: Human immunodeficiency virus 1
Summary of the method: (§3)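 Synthetic 2′-ACE-protected TAR RNA, deprotected, heated 98 °C 5 min, then ice-cooled 15 min. TAR RNA at 200 nM/strand with ethidium bromide 5 μM in 100 mM KCl, 10 mM SC, 0.5 mM EDTA, pH 6.8. Ligand added stepwise, ≤4% v/v. Excitation 545 nm, emission 580–660 nm, intensity at 610 nm normalized. IC50 from sigmoidal fit of fraction EtBr displaced vs log ligand; association constants from Scatchard analysis.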

Nucleic Acid [13] = experiment: Induction of conformational changes in HIV1 TAR RNA U3 bulge mutant aassessed as changes in 210 to 220 nm region using 1 molar equivalents of compound at pH 6.8 by CD spectroscopy; assay type: nucleic-acid assay; conditions: Human immunodeficiency virus 1; summary of the method: as §1
Nucleic Acid [14] = experiment: Induction of conformational changes in HIV1 TAR RNA bulgeless mutant assessed as changes in 210 to 220 nm region using 1 molar equivalents of compound at pH 6.8 by CD spectroscopy; assay type: nucleic-acid assay; conditions: Human immunodeficiency virus 1; summary of the method: as §1
Nucleic Acid [15] = experiment: Binding affinity to wild type HIV1 TAR RNA assessed as association constant at pH 6.8 by ethidium bromide displacement assay based Scatchard analysis method; assay type: nucleic-acid assay; conditions: Human immunodeficiency virus 1
Summary of the method: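 Ethidium bromide displacement: 5 μM EtBr with TAR RNA at 200 nM/strand (under 20% of EtBr bound) in 100 mM KCl, 10 mM SC, 0.5 mM EDTA, pH 6.8. Ligand added in concentrated aliquots, at most 4% v/v. Excitation 545 nm, emission 580–660 nm, intensity at 610 nm. Association constant obtained by Scatchard analysis of the titration data.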

Nucleic Acid [16] = experiment: Induction of conformational changes in wild type HIV1 TAR RNA assessed as changes in 210 to 220 nm region using 1 molar equivalents of compound at pH 6.8 by CD spectroscopy; assay type: nucleic-acid assay; conditions: Human immunodeficiency virus 1
Nucleic Acid [17] = experiment: Binding affinity to HIV1 TAR RNA tetraloop mutant assessed as association constant at pH 6.8 by ethidium bromide displacement assay based Scatchard analysis method; assay type: nucleic-acid assay; conditions: Human immunodeficiency virus 1; summary of the method: as §3
Nucleic Acid [18] = experiment: Binding affinity to HIV1 TAR RNA bulgeless tetraloop mutant at pH 6.8 by ethidium bromide displacement assay; assay type: nucleic-acid assay, Human immunodeficiency virus 1; summary of the method: as §3
Nucleic Acid [19] = experiment: Binding affinity to HIV1 TAR RNA tetraloop mutant at pH 6.8 by ethidium bromide displacement assay; assay type: nucleic-acid assay, Human immunodeficiency virus 1; summary of the method: as §3
Nucleic Acid [20] = experiment: Binding affinity to HIV1 TAR RNA tetraloop mutant assessed as induction of imino chemical shifts changes by NMR spectroscopy; assay type: nucleic-acid assay; conditions: Human immunodeficiency virus 1
Nucleic Acid [21] = experiment: Induction of conformational changes in HIV1 TAR RNA bulgeless tetraloop mutant assessed as induction of red shift in CD spectra region using 1 molar equivalents of compound at pH 6.8 by CD spectroscopy; assay type: nucleic-acid assay; conditions: Human immunodeficiency virus 1; summary of the method: as §1
Nucleic Acid [22] = experiment: Induction of conformational changes in HIV1 TAR RNA bulgeless mutant assessed as changes in 260 to 270 nm region using 1 molar equivalents of compound at pH 6.8 by CD spectroscopy; assay type: nucleic-acid assay; conditions: Human immunodeficiency virus 1; summary of the method: as §1
Nucleic Acid [23] = experiment: Induction of conformational changes in HIV1 TAR RNA bulgeless mutant assessed as induction of red shift in CD spectra region using 1 molar equivalents of compound at pH 6.8 by CD spectroscopy; assay type: nucleic-acid assay; conditions: Human immunodeficiency virus 1; summary of the method: as §1
Nucleic Acid [24] = experiment: Induction of conformational changes in HIV1 TAR RNA bulgeless tetraloop mutant assessed as changes in 260 to 270 nm region using 1 molar equivalents of compound at pH 6.8 by CD spectroscopy; assay type: nucleic-acid assay; conditions: Human immunodeficiency virus 1; summary of the method: as §1
Nucleic Acid [25] = experiment: Binding affinity to HIV1 TAR RNA U3 bulge mutant at assessed as association constant at pH 6.8 by ethidium bromide displacement assay based Scatchard analysis method; assay type: nucleic-acid assay; conditions: Human immunodeficiency virus 1; summary of the method: as §3
Nucleic Acid [26] = experiment: Induction of conformational changes in HIV1 TAR RNA tetraloop mutant assessed as changes in 210 to 220 nm region using 1 molar equivalents of compound at pH 6.8 by CD spectroscopy; assay type: nucleic-acid assay; conditions: Human immunodeficiency virus 1; summary of the method: as §1
Nucleic Acid [27] = experiment: Induction of conformational changes in HIV1 TAR RNA U3 bulge mutant aassessed as changes in 260 to 270 nm region using 1 molar equivalents of compound at pH 6.8 by CD spectroscopy; assay type: nucleic-acid assay; conditions: Human immunodeficiency virus 1; summary of the method: as §1
Nucleic Acid [28] = experiment: Binding affinity to HIV1 TAR RNA U3 bulge mutant at pH 6.8 by ethidium bromide displacement assay; assay type: nucleic-acid assay, Human immunodeficiency virus 1; summary of the method: as §3
Nucleic Acid [29] = experiment: Induction of conformational changes in HIV1 TAR RNA U3 bulge mutant assessed as induction of red shift in CD spectra region using 1 molar equivalents of compound at pH 6.8 by CD spectroscopy; assay type: nucleic-acid assay; conditions: Human immunodeficiency virus 1; summary of the method: as §1
Nucleic Acid [30] = experiment: Binding affinity to HIV1 TAR RNA bulgeless mutant assessed as association constant at pH 6.8 by ethidium bromide displacement assay based Scatchard analysis method; assay type: nucleic-acid assay; conditions: Human immunodeficiency virus 1; summary of the method: as §3

NC[C@@H]1O[C@H](O[C@H]2[C@@H](O)[C@H](O[C@@H]3[C@@H](O)[C@H](N)C[C@H](N)[C@H]3O[C@H]3O[C@H](CN)[C@@H](O)[C@H](O)[C@H]3N)O[C@@H]2Cn2cc(COCc3cn(C[C@H]4O[C@@H](O[C@@H]5[C@@H](O)[C@H](N)C[C@H](N)[C@H]5O[C@H]5O[C@H](CN)[C@@H](O)[C@H](O)[C@H]5N)[C@H](O)[C@@H]4O[C@H]4O[C@@H](CN)[C@@H](O)[C@H](O)[C@H]4N)nn3)nn2)[C@H](N)[C@@H](O)[C@@H]1O
Activity (Nucleic Acid [1]): Active | ΔTm [2]: 8.5 °C | Activity (Nucleic Acid [3]): Active | ΔTm [4]: 5 °C | ΔTm [5]: > 5 °C | Activity (Nucleic Acid [6]): Dose-dependent effect | ΔTm [7]: 6 °C | ΔTm [8]: 10.2 °C | Activity (Nucleic Acid [9]): inactive | Activity (Nucleic Acid [10]): inactive | IC50 (Nucleic Acid [11]): 112 nM | K (Nucleic Acid [12]): 2.3 ×10⁸ /M | Activity (Nucleic Acid [13]): Active | Activity (Nucleic Acid [14]): inactive | K (Nucleic Acid [15]): 1.2 ×10⁸ /M | Activity (Nucleic Acid [16]): Active | K (Nucleic Acid [17]): 2.7 ×10⁷ /M | IC50 (Nucleic Acid [18]): 122 nM | IC50 (Nucleic Acid [19]): 156 nM | Activity (Nucleic Acid [20]): Active | Activity (Nucleic Acid [21]): Active | Activity (Nucleic Acid [22]): Active | Activity (Nucleic Acid [23]): Active | Activity (Nucleic Acid [24]): Active | K (Nucleic Acid [25]): 1.6 ×10⁷ /M | Activity (Nucleic Acid [26]): inactive | Activity (Nucleic Acid [27]): Active | IC50 (Nucleic Acid [28]): 186 nM | Activity (Nucleic Acid [29]): Active | K (Nucleic Acid [30]): 7.5 ×10⁷ /M
